ROMK primary: modulators of human ROMK potassium channel; P48048; Tet-inducible ROMK, thallium flux fluorescence; actives lie on both sides; B-score at 10 µM; actives 2% (n = 130,000); AID 1918;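 active = signal ratio slope over the read window, or its plate-corrected B-score, at least 3 SD from the plate mean, either direction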;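 note: B-score of the F/F0 ratio slope over 7 to 12 s after thallium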
Target sequence (P48048 whole entry, looked up): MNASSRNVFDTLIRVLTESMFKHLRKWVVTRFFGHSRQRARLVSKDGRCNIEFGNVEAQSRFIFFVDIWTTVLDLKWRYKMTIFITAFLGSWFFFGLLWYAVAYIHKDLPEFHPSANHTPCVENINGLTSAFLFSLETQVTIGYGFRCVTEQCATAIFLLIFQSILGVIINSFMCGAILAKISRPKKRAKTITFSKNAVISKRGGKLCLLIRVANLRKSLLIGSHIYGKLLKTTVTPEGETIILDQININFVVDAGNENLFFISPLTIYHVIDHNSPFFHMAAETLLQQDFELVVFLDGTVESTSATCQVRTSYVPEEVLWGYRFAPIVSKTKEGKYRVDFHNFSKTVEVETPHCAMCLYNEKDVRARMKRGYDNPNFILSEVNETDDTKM
Calb biofilm kill: mixtures killing C. albicans biofilm | C. albicans biofilm persisters + clotrimazole, fluorescence viability; primary screen in compound mixtures of four per well | inhibition, % at 7.6 µM | AID 1242 | actives 0.02% (n = 120,000);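 active = inhibition above 30.3% in the primary screen of four-compound pools, then above 30% when the compound was retested; inconclusive = passed the primary limit but could not be retested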;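 note: compounds exposed to preformed 24 h biofilms for 48 h; 0% = untreated biofilm control and 100% = clotrimazole plus chlorhexidine kill blank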
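Incubation: 24 h biofilm formation, then 48 h compound exposure, 37 °C | Material: C. albicans biofilms | Buffer or medium: RPMI/MOPS medium, pH 7.0 | Measured by: 2-h Alamar Blue fluorescence, 535/590 nm excitation/emission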
ROMK retest: human ROMK channel modulation, retest confirmation; shares compounds with ROMK primary; ROMK thallium flux, fluorescence ratio; hits give low values; normalized thallium flux (F/F0 slope) at 10 µM; actives 54% (n = 3,000);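 active = Flux at 10 µM at least 3 SD below or above vehicle control mean in one or both replicates; inconclusive = no clear call, values can overlap the other calls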
* marks the source's active call; other numbers are inactive results; ? = inconclusive; / = not tested or not shown. The full list was thinned out, with hits kept by preference.

SMILES	ROMK primary	Calb biofilm kill	ROMK retest
CC(=O)Nc1ccc(SCC(=O)c2cc(C)n(CC(F)(F)F)c2C)cc1	-0.8	/	/
CC(C)CNC(=O)c1nc(-c2ccccc2)n(-c2ccccc2)n1	/	/	0.074
C=CCOc1cccc(C2c3c(oc4ccc(F)cc4c3=O)C(=O)N2CCCN2CCOCC2)c1 (stereo unspecified)	/	3	/
COc1cc(/C=C(/C(=O)c2cccs2)c2nc3ccccc3[nH]2)ccc1O	/	/	0.055*
O=C(Cc1ccccc1)Nc1cc(Cl)ccc1Sc1ccccc1	-0.072	4	/
O=C(c1cnc2sccn2c1=O)N1CCN(c2ccccc2Cl)CC1	0.62	28	/
OCCNCC(O)Cn1c2ccccc2c2ccccc21 (stereo unspecified)	-2.9	2	/
C=CCn1c(CSCc2ccc(C)cc2)nnc1SCC(=O)NCc1ccccc1	-1.9	/	/
N#Cc1cc(C(=O)c2cc(F)ccc2O)cn(-c2nccs2)c1=O	-5*	8	0.03*
CCn1nc(C)c(NS(=O)(=O)c2ccc(C)cc2)c1C	/	12	/
CCOC(=O)c1ccc(S(=O)(=O)NCCN2CCOCC2)cc1	-1.3	11	/
CCOc1ccc(-c2[nH]ncc2Oc2ccccc2OC)c(O)c1	0.97	/	/
O=c1c2ccccc2c(C=Nc2ccc(O)cc2)c(O)n1Cc1ccccc1	-4.6*	10	0.041*
CCOc1ccc(-c2[nH]ncc2-c2ccc(OC)c(OC)c2)c(O)c1	3.7*	/	0.099*
CC(C)(C)n1nnnc1C(c1ccc(F)cc1)N1CCC(C(N)=O)CC1 (stereo unspecified)	0.4	17	/
COc1ccc(S(=O)(=O)NCCCCNS(=O)(=O)c2ccc(OC)cc2)cc1	-0.3	/	/
Cc1cc(C)n(C(=O)c2c([N+](=O)[O-])cnn2C)n1	-0.028	10	/
O=C(C[n+]1cccc(CNC(=O)c2ccc(OC(F)F)cc2)c1)Nc1ccc(SC(F)F)cc1	-4*	14	0.071
Cc1ccc(C)c(-n2c(=O)c(C#N)cc3c(=O)n4ccccc4nc32)c1	-0.3	3	/
CCOc1ccc(N2C(=O)CC(NC3CCCCNC3=O)C2=O)cc1 (stereo unspecified)	-0.28	15	/
Nc1nc(-c2ccccc2)cn1/N=C/c1ccccc1	7.3*	24	0.089
CCCCN(CC)C(=O)CSc1nc2c(sc(=S)n2-c2ccc(OCC)cc2)c(=O)[nH]1	2.8*	6	?
O=C(Cn1c(C(=O)NCc2ccco2)cc2sccc21)c1ccccc1	/	/	0.085
O=C(NNC1CC(=O)N(c2cccc(Cl)c2)C1=O)c1cccs1 (stereo unspecified)	0.54	19	/
O=C(NC1CCCCC1)[C@H](CSCc1ccccc1)N1Cc2ccccc2C1=O	-3.4*	2	?
SMILES	ROMK primary	Calb biofilm kill	ROMK retest
COP(=O)(CN(Cc1ccccc1)C(=S)Nc1c(C)cccc1C)OC	0.0091	5	/
Cc1ccc(CSc2nc3ccccc3cc2C=O)cc1	/	/	0.1*
CCCSC1=N/C(=C\c2ccc3c(c2)OCO3)C(=O)S1	-0.89	/	/
Cc1oc2cc(O)ccc2c(=O)c1-c1nncn1-c1ccccc1	-4.6*	17	0.049*
O=C(c1ccncc1)c1ccc(N2CCN(C3CC(=O)N(Cc4cccs4)C3=O)CC2)cc1 (stereo unspecified)	/	3	0.06*
Cc1ccc(NC(=O)Cc2sc(C)nc2-c2ccc(C)cc2)cc1	-0.038	21	/
CC(=O)O/N=C1\C(=O)N(Cc2ccc(C)cc2)c2ccccc21	-5.2*	13	0.063*
CC1=CC(C)(C)N(C(=O)CNC2CCCCC2)c2cc(C)ccc21	-7.1*	6	0.051*
Cc1cccc(CN2C(=O)c3ccccc3Sc3ccc(C(=O)O)cc32)c1	-0.18	15	/
CCOc1ccccc1N(C(=O)c1snc(C(N)=O)c1N)C(C(=O)NCCC(C)C)c1ccco1 (stereo unspecified)	-4.5*	/	0.074
NC(=S)N/N=C/c1c(O)c(Br)cc2oc3c(c12)CCCC3	/	18	/
COC(=O)[C@@]1(Cc2ccc(F)cc2)[C@H]2c3cc(C(=O)N(C)C)n(Cc4ccccc4)c3C[C@H]2CN1C(=O)c1ccccc1	-2.2	14	/
N#Cc1ccc2c(c1)nc1ccccn12	/	16	/
CCC(C)c1cc(S(=O)(=O)N2CCOCC2)ccc1OC (stereo unspecified)	-3.7*	/	?
COc1ccccc1N1CCN(CC(O)COCCOc2ccc(Br)cc2)CC1 (stereo unspecified)	/	15	/
CC(C)(C)NCC(O)COc1c(F)cc(Br)cc1F (stereo unspecified)	-1.5	/	/
COc1cc(C2CC(=O)Oc3c2c(=O)n(C)c2ccccc32)cc(OC)c1OC (stereo unspecified)	1.1	12	/
CCCc1cc(C(=O)Nc2ccccc2SC)no1	/	/	?
Cc1cc(C(=O)CN2C(=O)NC3(CCCc4ccccc43)C2=O)c(C)n1Cc1ccccc1 (stereo unspecified)	2*	/	0.079
Cn1c(-c2ccccc2)c(/C=N/NC(=O)c2ccc(O)cc2)c2ccccc21	/	8	0.08
CC1(C)OC(C)(C)/C(=C/Nc2ccc(O)cc2)C1=O	0.37	8	/
COc1ccc(-c2cn(/N=C/c3ccc(Cl)cc3Cl)c(N)n2)cc1	0.16	/	/
CCOC(=O)C1=C(N)OC2=C(C(=O)CCC2)C1c1ccco1 (stereo unspecified)	0.21	/	/
CSc1n[nH]c(=O)n1C1CCCCC1	/	13	/
CC1(C)Cc2cccc(C(=O)NC3CCN(Cc4ccccc4)CC3)c2O1	/	20	/
SMILES	ROMK primary	Calb biofilm kill	ROMK retest
Cc1cc(Cl)nc(-c2ccccc2O)n1	0.49	14	/
Cc1oc(-c2cc(F)ccc2F)nc1CN1CCN(c2ncnc3ccccc23)CC1	-0.0046	21	/
Cc1ccc(S(=O)(=O)N2CCC(=O)N(C(COCc3ccc(Cl)c(Cl)c3)Cc3ccccc3)CC2)cc1 (stereo unspecified)	-4.7*	15	0.061*
Cc1ccc(CNC(=O)CSc2nc3c(sc4ccccc43)c(=O)n2CCCN2CCCC2)cc1	-2.2	9	/
COc1ccc(Cn2c(=O)[nH]c3cc(C(=O)N4CCN(Cc5ccccc5)CC4)ccc3c2=O)cc1	/	/	0.079
Cc1cc(Cl)c(OCCCNCc2ccccc2)c(Br)c1	-5.2*	/	0.053*
COc1ccc(/C=N/NC(=O)c2csc(-n3nc(C)cc3C(F)(F)F)n2)cc1	/	/	0.09
CCCCCc1cc(=O)oc2c(C(CCN3CCCC3)c3ccc(N(C)C)cc3)c(OC)cc(OC)c12 (stereo unspecified)	/	18	?
CC1=CC(C)(C)N(C(=O)CCl)c2cc(C)ccc21	0.021	6	/
CCOC(=O)/C(=C\c1ccccc1)C(=O)c1cc(C(C)=O)c(Nc2ccccc2)s1	0.26	/	/
CC(=O)Nc1sc(N/N=C/c2ccc(O)cc2)nc1-c1ccc(C)cc1	/	18	/
COc1cc(-c2nnco2)cc(OC)c1OC	-1.3	24	/
N#C/C(=C\c1cccc(Cl)c1)c1n[nH]c(Cn2cncn2)n1	-2.6*	/	0.053*
CCOc1ccccc1NC(=O)C1C2C=CC(O2)C1C(=O)O (stereo unspecified)	0.046	/	/
O=C(COc1ccc(Cl)cc1Cl)NCc1ccco1	-0.55	/	/
Cc1c(NC(=S)NC(=O)c2ccc(-c3ccc(Cl)cc3)o2)cccc1C(=O)O	3.5*	26	0.089
COC(=O)c1cc(NC(=O)Cc2ccc(OC)cc2)cc(C(=O)OC)c1	0.061	/	/
CCOC(=O)c1ccc(NC(=O)CC2S/C(=N/N=C/c3c[nH]c4ccccc34)NC2=O)cc1 (stereo unspecified)	0.59	11	/

Bioassay records as filed in PubChem BioAssay.
